Values after ≈ are worked out from the molar mass of the structure shown.
How the values were obtained:
Assay type in all cases: functional
[1] = test system: Escherichia coli; experiment: Antibacterial activity against Escherichia coli after 48 hrs by agar dilution method
In short: (§1)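 Agar dilution per NCCLS on clinical isolates. 2-fold serial dilutions of compound (2 mL) mixed into 18 mL hot Mueller-Hinton agar. Inoculum from blood slants, adjusted to approx. 10⁵–10⁶ cfu/mL in sterile 0.90% NaCl, then spotted onto the plates. Incubated 36.5 °C, 48 h. MIC is the lowest concentration giving complete growth inhibition. Run in triplicate at pH 7.40.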

[2] = test system: Staphylococcus epidermidis; experiment: Antibacterial activity against methicillin-resistant Staphylococcus epidermidis at 80 ug/ml after 24 hrs by Oxford cup assay; conditions: read-out: IZ
In short: (§2)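 Oxford cup diffusion: clinical isolate inoculum in 0.9% saline set by McFarland standard, spread evenly on nutrient agar. Cups placed equidistant on the surface and filled with compound solutions prepared as for the agar dilution test, at several concentrations. Inhibition zone measured after 24 h at 37 °C.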

[3] = test system: Staphylococcus epidermidis; experiment: Antibacterial activity against methicillin-resistant Staphylococcus epidermidis at 160 ug/ml after 24 hrs by Oxford cup assay; conditions: read-out: IZ; in short: as §2
[4] = test system: Staphylococcus aureus; experiment: Antibacterial activity against methicillin-resistant Staphylococcus aureus at 80 ug/ml after 24 hrs by Oxford cup assay; conditions: read-out: IZ; in short: as §2
[5] = test system: Escherichia coli; experiment: Antibacterial activity against Escherichia coli at 320 ug/ml after 24 hrs by Oxford cup assay; conditions: read-out: IZ
In short: (§3)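 Oxford cup diffusion with clinical isolates. Inoculum made in 0.9% saline to a McFarland standard and spread evenly on nutrient agar. Compound solutions, prepared as for the agar dilution test, were added at the stated concentration to Oxford cups set equidistant on the agar surface. Inhibition zones were measured after 24 h at 37 °C.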

[6] = test system: Streptococcus agalactiae; experiment: Antibacterial activity against Streptococcus agalactiae at 80 ug/ml after 24 hrs by Oxford cup assay; conditions: read-out: IZ; in short: as §3
[7] = test system: Staphylococcus aureus; experiment: Antibacterial activity against methicillin-resistant Staphylococcus aureus at 320 ug/ml after 24 hrs by Oxford cup assay; conditions: read-out: IZ; in short: as §2
[8] = test system: Staphylococcus aureus; experiment: Antibacterial activity against methicillin-resistant Staphylococcus aureus after 48 hrs by agar dilution method
In short: (§4)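 Agar dilution per NCCLS: 2-fold serial dilutions incorporated into hot Mueller-Hinton agar. Clinical isolates grown from blood slants, suspended in sterile 0.90% NaCl to about 10⁵–10⁶ cfu/mL, spotted onto plates. Incubation 36.5 °C, 48 h. MIC taken as the lowest concentration giving complete growth inhibition. Run in triplicate at pH 7.40.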

[9] = test system: Streptococcus agalactiae; experiment: Antibacterial activity against Streptococcus agalactiae at 320 ug/ml after 24 hrs by Oxford cup assay; conditions: read-out: IZ; in short: as §3
[10] = test system: Staphylococcus aureus; experiment: Antibacterial activity against methicillin-resistant Staphylococcus aureus at 160 ug/ml after 24 hrs by Oxford cup assay; conditions: read-out: IZ; in short: as §2
[11] = test system: Streptococcus agalactiae; experiment: Antibacterial activity against Streptococcus agalactiae after 48 hrs by agar dilution method; in short: as §1
[12] = test system: Escherichia coli; experiment: Antibacterial activity against Escherichia coli at 160 ug/ml after 24 hrs by Oxford cup assay; conditions: read-out: IZ; in short: as §3
[13] = test system: Escherichia coli; experiment: Antibacterial activity against Escherichia coli at 80 ug/ml after 24 hrs by Oxford cup assay; conditions: read-out: IZ; in short: as §3
[14] = test system: Staphylococcus epidermidis; experiment: Antibacterial activity against methicillin-resistant Staphylococcus epidermidis after 48 hrs by agar dilution method; in short: as §4
[15] = test system: Streptococcus agalactiae; experiment: Antibacterial activity against Streptococcus agalactiae at 160 ug/ml after 24 hrs by Oxford cup assay; conditions: read-out: IZ; in short: as §3
[16] = test system: Staphylococcus epidermidis; experiment: Antibacterial activity against methicillin-resistant Staphylococcus epidermidis at 320 ug/ml after 24 hrs by Oxford cup assay; conditions: read-out: IZ; in short: as §2

| Structure (SMILES) | MIC [1] | zone of inhibition at 80 µg/mL [2] | zone of inhibition at 160 µg/mL [3] | zone of inhibition at 80 µg/mL [4] | zone of inhibition at 320 µg/mL [5] | zone of inhibition at 80 µg/mL [6] | zone of inhibition at 320 µg/mL [7] | MIC [8] | zone of inhibition at 320 µg/mL [9] | zone of inhibition at 160 µg/mL [10] | MIC [11] | zone of inhibition at 160 µg/mL [12] | zone of inhibition at 80 µg/mL [13] | MIC [14] | zone of inhibition at 160 µg/mL [15] | zone of inhibition at 320 µg/mL [16] |
| --- | --- | --- | --- | --- | --- | --- | --- | --- | --- | --- | --- | --- | --- | --- | --- | --- |
| C=C[C@]1(C)C[C@@H](OC(=O)CSC(C)(C)CNC(=O)[C@@H](N)c2ccccc2)[C@]2(C)[C@H](C)CC[C@]3(CCC(=O)[C@H]32)[C@@H](C)[C@@H]1O | 4 µg/mL (≈ 6.68 µM) | 10.3 mm | 10.6 mm | 9.82 mm | 10.7 mm | 10.7 mm | 10.3 mm | 0.25 µg/mL (≈ 0.417 µM) | 11.2 mm | 10.1 mm | 8 µg/mL (≈ 13.4 µM) | 9.89 mm | 10 mm | 4 µg/mL (≈ 6.68 µM) | 10.4 mm | 11.2 mm |
| C=C[C@]1(C)C[C@@H](OC(=O)CSC(C)(C)CNC(=O)c2ccc(C)cc2)[C@]2(C)[C@H](C)CC[C@]3(CCC(=O)[C@H]32)[C@@H](C)[C@@H]1O | 4 µg/mL (≈ 6.85 µM) | 10.9 mm | 10.3 mm | 10.4 mm | 16.6 mm | 9.82 mm | 12.6 mm | 0.25 µg/mL (≈ 0.428 µM) | 12.3 mm | 11.5 mm | 0.5 µg/mL (≈ 0.856 µM) | 15.1 mm | 9.8 mm | 16 µg/mL (≈ 27.4 µM) | 10.9 mm | 12.1 mm |
| C=C[C@]1(C)C[C@@H](OC(=O)CSC(C)(C)CNC(=O)c2cccc(Cl)c2)[C@]2(C)[C@H](C)CC[C@]3(CCC(=O)[C@H]32)[C@@H](C)[C@@H]1O | 8 µg/mL (≈ 13.2 µM) | 9.45 mm | 10.6 mm | 11.9 mm | 15.7 mm | 10.4 mm | 13.5 mm | 8 µg/mL (≈ 13.2 µM) | 12.2 mm | 13.1 mm | 32 µg/mL (≈ 53 µM) | 10.7 mm | 11.9 mm | 16 µg/mL (≈ 26.5 µM) | 13.9 mm | 11.9 mm |
| C=C[C@]1(C)C[C@@H](OC(=O)CSC(C)(C)CNC(=O)OCc2ccccc2)[C@]2(C)[C@H](C)CC[C@]3(CCC(=O)[C@H]32)[C@@H](C)[C@@H]1O | 32 µg/mL (≈ 53.3 µM) | 11 mm | 10.2 mm | 10.4 mm | 14.7 mm | 10.7 mm | 12.7 mm | 4 µg/mL (≈ 6.67 µM) | 11.5 mm | 11.5 mm | 16 µg/mL (≈ 26.7 µM) | 15.3 mm | 11.7 mm | 32 µg/mL (≈ 53.3 µM) | 10.6 mm | 11 mm |
| C=C[C@]1(C)C[C@@H](OC(=O)CSC(C)(C)CNC(=O)[C@H](N)C(C)C)[C@]2(C)[C@H](C)CC[C@]3(CCC(=O)[C@H]32)[C@@H](C)[C@@H]1O [VALNEMULIN] | 0.5 µg/mL (≈ 0.885 µM) | 22.6 mm | 25.9 mm | 20.4 mm | 24.5 mm | 12.8 mm | 25.8 mm | 0.125 µg/mL (≈ 0.221 µM) | 15.8 mm | 22.9 mm | 0.5 µg/mL (≈ 0.885 µM) | 23.7 mm | 19.5 mm | 0.5 µg/mL (≈ 0.885 µM) | 14.5 mm | 27.5 mm |
| C=C[C@]1(C)C[C@@H](OC(=O)CSC(C)(C)CNC(=O)c2cccc(C)c2)[C@]2(C)[C@H](C)CC[C@]3(CCC(=O)[C@H]32)[C@@H](C)[C@@H]1O | 8 µg/mL (≈ 13.7 µM) | 9.9 mm | 10.8 mm | 11.2 mm | 15.5 mm | 13 mm | 13.1 mm | 1 µg/mL (≈ 1.71 µM) | 13.6 mm | 13.2 mm | 2 µg/mL (≈ 3.43 µM) | 13.7 mm | 11.3 mm | 16 µg/mL (≈ 27.4 µM) | 13 mm | 12.4 mm |

— ChEMBL document CHEMBL2375359, “Synthesis and antibacterial evaluation of novel pleuromutilin derivatives” (2013)
